Assay [1] has as its system Rattus norvegicus. In words: Effect on […] in rats after intraperitoneal administration of compound (10 mg/kg) and GBL, was determined and expressed as percent reversal of the increase in DOPA. The assay is classed as functional.
The next assay relates to Monkey. In words: Inhibition of conditioned avoidance in squirrel monkeys was determined after peroral administration of compound. The assay is classed as functional. As to conditions: in Saimiri, po. The gist of the method:
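Squirrel monkeys dosed orally, conditioned avoidance monitored for 6 h. Inhibition taken as percent of control avoidance responding over the 4 h peak-effect period. ED50 with 95% confidence range from three doses, eight monkeys per dose.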

Another assay relates to Mus musculus. As to the kind of experiment: Inhibition of locomotor activity in mice was determined after intraperitoneal administration of compound. The format is functional. Conditions: ip. The gist of the method: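 Mice dosed ip, then tested immediately for 1 h in darkened cylindrical photobeam chambers. Inhibition expressed relative to vehicle-treated mice. ED50 with 95% confidence range from three to six doses, 6–18 animals per dose.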

For assay [2], the target named is T1, D(2) dopamine receptor (Homo sapiens, UniProt P14416). In words: Binding affinity towards human Dopamine receptor D2L evaluated using [3H]N-0437. In outline:
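CHO-K1 membranes expressing human D2L incubated in triplicate with 1 nM [3H]N-0437 in 25 mM Tris HCl pH 7.4 with 1 mM EDTA and 6 mM MgCl2, 25 °C for 60 min. Nonspecific binding set with 1 μM haloperidol. Filtration, scintillation counting. Ki by nonlinear regression from four to six concentrations, ± SEM.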

For assay [3], the system named is Rattus norvegicus. As to the kind of experiment: Effect on DOPA accumulation in rat striatum after intraperitoneal administration of compound (10 mg/kg) and GBL, was determined and expressed as percent reversal of the increase in DOPA. The format is functional. The gist of the method: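 Male Long-Evans rats given compound 10 mg/kg ip 60 min before sacrifice. GBL 750 mg/kg ip (omitted in controls) and NSD 1015 100 mg/kg ip given 30 min before sacrifice. Striatal DOPA measured by HPLC with electrochemical detection. Result is percent reversal of the GBL-induced DOPA rise, ± SEM.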

The target of assay [4] is T1, D(2) dopamine receptor. In words: Intrinsic activity relative to Quinpirole for human Dopamine receptor D2L was determined. In outline:
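CHO-10001 cells transfected with human DA D2L receptor; activation read as stimulation of [3H]thymidine uptake (mitogenesis). Intrinsic activity = maximal response of compound relative to maximal response of full DA agonist quinpirole, ± SEM.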

A further assay has as its target T2, D(4) dopamine receptor (Homo sapiens, UniProt P21917).
T2 sequence (P21917 whole entry): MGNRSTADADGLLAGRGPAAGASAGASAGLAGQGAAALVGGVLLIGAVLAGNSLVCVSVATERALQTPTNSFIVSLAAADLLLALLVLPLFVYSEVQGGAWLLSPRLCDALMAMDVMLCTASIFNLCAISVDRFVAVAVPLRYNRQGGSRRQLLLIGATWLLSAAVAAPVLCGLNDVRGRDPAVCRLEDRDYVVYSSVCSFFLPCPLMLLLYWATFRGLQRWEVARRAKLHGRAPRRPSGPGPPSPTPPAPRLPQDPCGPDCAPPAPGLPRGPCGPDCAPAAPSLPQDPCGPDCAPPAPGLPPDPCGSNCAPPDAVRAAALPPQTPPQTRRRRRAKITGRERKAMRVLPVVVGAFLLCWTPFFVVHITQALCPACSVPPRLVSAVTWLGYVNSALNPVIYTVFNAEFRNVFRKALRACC
In words: Binding affinity towards human Dopamine receptor D4.2 evaluated using [3H]spiperone. The gist of the method:
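CHO-K1 membranes bearing human D4.2 run in triplicate with 0.2 nM [3H]spiperone in Tris HCl pH 7.4 buffer with 1.5 mM CaCl2 and 5 mM KCl, 25 °C, 60 min. Specific binding is the fraction blocked by 1 μM haloperidol. Filtration, then scintillation counting. Ki ± SEM by nonlinear regression over four to six concentrations; IC50 given where inhibition at 10 μM is below 50%.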

The target of the next assay is D(3) dopamine receptor (Homo sapiens, UniProt P35462). In words: Binding affinity towards human Dopamine receptor D3 evaluated using [3H]spiperone.
For assay [5], the target named is T1, D(2) dopamine receptor. As to the kind of experiment: Binding affinity towards human Dopamine receptor D2L evaluated using [3H]spiperone. In outline: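 Human D2L expressed in CHO-K1 membranes. Labelled with 0.6 nM [3H]spiperone in triplicate in Tris HCl pH 7.4 buffer with 1 mM EDTA and 6 mM MgCl2, 60 min at 25 °C. 1 μM haloperidol defines specific binding. Bound ligand filtered and counted. Ki ± SEM from four to six concentrations by nonlinear regression.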

Assay [6] concerns Rattus norvegicus. As to the kind of experiment: Effect on DOPA accumulation in rat striatum after intraperitoneal administration of compound (3 mg/kg) and GBL, was determined and expressed as percent reversal of the increase in DOPA. The assay is classed as functional.

The structures appear in SMILES notation. Some results are limits rather than exact numbers.

T1 sequence (P14416 whole entry): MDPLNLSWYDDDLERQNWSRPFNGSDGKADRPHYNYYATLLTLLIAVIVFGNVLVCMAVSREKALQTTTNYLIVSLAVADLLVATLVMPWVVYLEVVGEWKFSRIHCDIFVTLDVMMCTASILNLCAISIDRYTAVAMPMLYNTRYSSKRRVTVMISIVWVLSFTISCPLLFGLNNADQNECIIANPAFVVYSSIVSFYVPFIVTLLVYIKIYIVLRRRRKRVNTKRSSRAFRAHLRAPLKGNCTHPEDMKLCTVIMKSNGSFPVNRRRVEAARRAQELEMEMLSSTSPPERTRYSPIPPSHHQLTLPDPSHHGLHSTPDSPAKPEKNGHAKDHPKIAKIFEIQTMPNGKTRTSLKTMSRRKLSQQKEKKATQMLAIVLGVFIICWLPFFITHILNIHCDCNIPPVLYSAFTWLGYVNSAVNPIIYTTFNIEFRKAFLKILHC
D(3) dopamine receptor, sequence (P35462 whole entry): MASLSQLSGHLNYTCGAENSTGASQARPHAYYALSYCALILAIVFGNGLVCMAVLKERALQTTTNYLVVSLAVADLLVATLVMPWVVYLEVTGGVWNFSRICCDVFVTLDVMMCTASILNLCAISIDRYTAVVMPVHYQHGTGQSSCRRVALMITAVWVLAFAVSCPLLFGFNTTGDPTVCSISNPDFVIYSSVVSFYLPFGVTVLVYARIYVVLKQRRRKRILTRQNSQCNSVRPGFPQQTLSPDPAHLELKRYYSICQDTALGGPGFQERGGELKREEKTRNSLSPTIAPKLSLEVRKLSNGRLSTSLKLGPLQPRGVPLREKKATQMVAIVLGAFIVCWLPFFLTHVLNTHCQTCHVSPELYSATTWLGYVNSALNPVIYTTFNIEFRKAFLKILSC

`C1=C(c2ccccc2)CCN(C[C@@H]2CCC=C(c3ccccc3)C2)C1` [CI-1007]: the results for the Activity in the assay on Rattus norvegicus [1], with Rattus norvegicus [3] and at D(2) dopamine receptor [4] were -99, -66 and 0.66, respectively. For the same molecule, the ED50 (as a rule, the dose at which the effect has come halfway, by size or by number of responders) in the assay on Monkey is 0.63 mg/kg; in the assay with Mus musculus, 0.7 mg/kg. Moreover, the affinity on D(2) dopamine receptor [2], expressed as Ki, was 8.4 nM.

With `Oc1ccc(C2=CCC[C@@H](CN3CC=C(c4ccccc4)CC3)C2)cc1`, the inhibition constant (Ki) (usually the equilibrium dissociation constant of an inhibitor or competing ligand from its target) stood at 61.4 nM at D(4) dopamine receptor, 0.52 nM on D(3) dopamine receptor, 0.2 nM at D(2) dopamine receptor [2] and 3.5 nM at D(2) dopamine receptor [5]. Besides, the Activity in the assay with Rattus norvegicus [1] is -100; in the assay with Rattus norvegicus [3], -27; at D(2) dopamine receptor [4], 0.62; with Rattus norvegicus [6], -44. In addition, the values for the ED50 in the assay with Monkey and in the assay on Mus musculus were 1.34 mg/kg and 0.3 mg/kg, respectively.

Regarding `Oc1ccc(C2=CCN(C[C@@H]3CCC=C(c4ccccc4)C3)CC2)cc1`, the Ki at D(4) dopamine receptor is more than 10000 nM; on D(3) dopamine receptor, 56.7 nM; on D(2) dopamine receptor [2], 5.7 nM; at D(2) dopamine receptor [5], 94 nM. Also, the Activity in the assay with Rattus norvegicus [1] stood at 33; with Rattus norvegicus [3], 0; at D(2) dopamine receptor [4], 0.37. The 50% effective dose (ED50) in the assay on Monkey is more than 2.5 mg/kg; in the assay on Mus musculus it was more than 30 mg/kg.

Take `Oc1ccc(C2=CCN(C[C@@H]3CCC=C(c4ccc(O)cc4)C3)CC2)cc1`: the Ki at D(4) dopamine receptor was 68 nM; on D(3) dopamine receptor, 3.4 nM; at D(2) dopamine receptor [2] it was 2.2 nM; on D(2) dopamine receptor [5] it was 10.3 nM. Further, the Activity with Rattus norvegicus [1] was -10; in the assay on Rattus norvegicus [3], -8; at D(2) dopamine receptor [4] it was 0.29. In addition, the ED50 in the assay on Monkey was more than 2.5 mg/kg; with Mus musculus it was 6.1 mg/kg.
